# An excerpt weighted towards active compounds, which were near 3.4% of everything screened.
# A3G deaminase = blocks human APOBEC3G single-stranded DNA deamination | recombinant A3G, ssDNA deamination FAM/TAMRA fluorescence | inhibition, % at 20 µM | AID 493012 | hit rate 0.28% among 330,000 | Q9HC16;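 active = inhibition of at least 40% at 20 µM, with no more than 30% in the related APOBEC3A deaminase screen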;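 note: plate controls were DMSO wells with A3G for no effect and wells lacking A3G enzyme for full effect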
# Arr AP2 block = inhibitors of human beta-arrestin and AP2 interaction. hit rate 0.31% among 340,000. AID 504490. FITC-arrestin peptide / GST-AP2 beads, flow cytometry; AP2 beta2 appendage carries R879A mutation. inhibition, % at 10 µM;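 active = inhibition above a set limit, near 3 SD of compounds lacking own fluorescence, cut at about 54% in these data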;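 note: plate controls were DMSO wells for no effect and 5 µM unlabelled arrestin peptide for full effect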
#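 System: GST-AP2 R879A bound to glutathione beads, E. coli-expressed. Also added: 50 nM FITC-arrestin peptide. Schedule: compound with beads 12 min RT, then probe 1 h RT. Signal: bead flow cytometry, FITC channel. Read-out basis: percent response.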
# A3A deaminase = human APOBEC3A DNA deaminase inhibition; P31941; recombinant A3A, FAM/TAMRA ssDNA deamination fluorescence; inhibition, % at 20 µM; hit rate 0.41% among 330,000;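 active = at least 40% inhibition at 20 µM here, with at most 30% in a related deaminase screen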;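 note: plate controls were A3A with DMSO for no effect and wells lacking A3A enzyme for full effect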
# Target sequence (P31941 whole entry, looked up): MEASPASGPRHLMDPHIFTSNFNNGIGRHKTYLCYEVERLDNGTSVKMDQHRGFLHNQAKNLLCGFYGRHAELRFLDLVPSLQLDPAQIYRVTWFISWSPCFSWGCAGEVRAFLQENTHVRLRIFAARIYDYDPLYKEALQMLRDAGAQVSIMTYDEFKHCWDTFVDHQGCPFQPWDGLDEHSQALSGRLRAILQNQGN
# AHR act = activates the human aryl hydrocarbon receptor; AHR-responsive luciferase reporter cells, luminescence; activation, % at 5 µM; hit rate 2.5% among 320,000; in the data active = activation above about 47%;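 note: 0% = vehicle wells and 100% = reference agonist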
# PolyA inhibitor = inhibitors of polyadenylation in S. cerevisiae. S. cerevisiae SKY197-pL101 polyadenylation reporter, beta-gal luminescence; efflux-impaired pdr1/pdr3 knockout yeast; score 100 = 6 SD above DMSO. activity score, % at 12 µM. hit rate 0.02% among 300,000. AID 1875;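 active = lowest replicate activity score at least 50, where 100 means six control SD above control mean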;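 note: yeast exposed to compound for 9 h at 30 °C; higher score means more reporter readthrough which indicates perturbed polyadenylation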
# UCH37 DUB inh = human UCH37 deubiquitinating enzyme inhibition | inhibition, % (concentration not given with the values) | purified proteasome/UCH37, Ub-AMC cleavage fluorescence | hit rate 0.33% among 330,000;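 active = mean inhibition over replicate wells above about 20%, limit read from the data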;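 note: 0% = compound-free wells with enzyme and 100% = wells lacking proteasome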
# Target sequence (Q9Y5K5 whole entry, looked up): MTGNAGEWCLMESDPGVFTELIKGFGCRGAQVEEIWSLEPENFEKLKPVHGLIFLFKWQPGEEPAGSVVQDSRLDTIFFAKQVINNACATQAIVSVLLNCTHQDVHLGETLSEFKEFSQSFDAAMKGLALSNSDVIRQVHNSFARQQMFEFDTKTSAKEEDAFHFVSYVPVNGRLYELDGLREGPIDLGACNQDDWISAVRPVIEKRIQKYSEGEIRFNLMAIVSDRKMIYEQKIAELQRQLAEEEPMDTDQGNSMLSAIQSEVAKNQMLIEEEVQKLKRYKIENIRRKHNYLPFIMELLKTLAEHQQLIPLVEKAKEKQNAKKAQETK
#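 Schedule: 30 min plus 25 min, room temperature / Material: human UCH37 within purified proteasomes / Technique: AMC fluorescence intensity at 355/460 nm / Buffer or medium: pH 7.4 Tris-HCl (50 mM) with ovalbumin, ATP-MgCl2, DTT / Controls: wells without proteasome as full block, compound-free enzyme plus substrate as uninhibited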
# The depositor's hits bear a star; i = inactive; nt = not tested or not shown.
SMILES,A3G deaminase,Arr AP2 block,A3A deaminase,AHR act,PolyA inhibitor,UCH37 DUB inh
CC(C)n1cnc2c(Nc3cccc(F)c3)nc(NCCO)nc21,-11,-6,-5,66*,8,3
Cc1nc(CNC(=O)C2CCC(=O)N(CCc3ccc(Cl)cc3)C2)sc1C (stereo not drawn),-5,10,-4,3,28,nt
COc1cc2c(cc1NC(=O)c1cccc([N+](=O)[O-])c1)oc1ccccc12,-9,-11,-7,58*,5,5
O=C(Nc1cc2c3c(c1)CC(=O)N3CCC2)c1ccc(F)cc1,3,14,8,47*,16,3
Cn1nc(C(F)(F)F)c(C=NOC(=O)c2ccccc2)c1Sc1ccc(Cl)cc1,nt,nt,nt,nt,nt,3
CCOC(=O)Nc1ccc(OC)cc1S(=O)(=O)N1CCCCC1,-9,6,-1,8,-12,29*
CCOC(=O)c1[nH]c2ccc(OC)cc2c1NC(=O)c1ccc(OC)c(OC)c1,-10,5,-1,3,5,-9
CC(=O)N1CCN(CCN(CC2C(C)C=C(C)CC2C)C(C)=O)CC1 (stereo not drawn),-5,1,-1,3,-1,3
Cc1ccc(/C=C/C2=NN(C)C(=O)CC2)cc1,1,11,1,-4,8,21*
Cn1c(O)c(N=Nc2ccccc2)c2ccccc21,-3,30,0,55*,-11,2
O=C(Nc1nc2ccccc2[nH]1)Nc1ccccc1F,-7,3,-1,48*,-11,5
Cn1c(=O)c(C(=O)NCCc2ccccc2)c(O)c2ccccc21,-4,-1,-1,72*,26,3
Cc1ccc(S(=O)(=O)N2CCOCC2)cc1C(=O)N(C)CCOc1ccc(Cl)cc1,15,-7,7,0,-12,3
CCOc1ccc(C=NNC(=O)CNC(=O)c2ccc(S(=O)(=O)N3CCOCC3)cc2)cc1,nt,nt,nt,nt,nt,5
COc1cccc([C@@H]2Oc3ccc(OC)cc3C(=O)[C@H]2OC(=O)NCc2ccc3c(c2)OCO3)c1,-12,nt,1,54*,2,-3
Cc1cc(=O)[nH]c(NN=Cc2cc(C)n(CC(F)(F)F)c2C)n1,nt,nt,nt,nt,nt,-1
COc1ccccc1-c1noc(-c2ccccc2C(=O)NCc2ccco2)n1,-4,8,2,50*,1,5
Fc1ccc(-c2nc3n(n2)Cc2ccccc2-3)cc1,1,2,2,61*,-28,1
Cc1cccn2c(=O)c3cc(C(=O)NC4CCCC4)c(=N)n(C4CCCC4)c3nc12,-1,-9,1,54*,-5,i
COc1ccccc1N1C(=O)C(Cl)=C(Nc2ccccc2O)C1=O,nt,27,nt,nt,-10,nt
CSc1ccc(C=Nn2c(C)nnc2C)cc1,nt,nt,nt,nt,nt,2
COc1ccccc1Nc1nc(NCC(C)C)nc(N)c1[N+](=O)[O-],-7,3,-3,79*,-35,8
Cc1ccc(O)c(-c2cc(-c3ccccc3F)[nH]n2)c1,-5,11,-1,27,-4,-1
CNC(=O)/C(C#N)=C/c1c(N2CCN(c3ccc(OC)cc3)CC2)nc2c(C)cccn2c1=O,-5,3,-6,55*,11,5
O=S(=O)(NCCc1csc(-c2cccnc2)n1)c1cccs1,-3,1,-3,69*,-7,3
SMILES,A3G deaminase,Arr AP2 block,A3A deaminase,AHR act,PolyA inhibitor,UCH37 DUB inh
O=C(CSc1nc2ncc(Cl)cc2[nH]1)c1c[nH]c2ccccc12,-1,-2,1,60*,0,1
CCOc1ccc(N=Nc2c(C)[nH]n(-c3ccccc3)c2=O)cc1,-1,-9,-1,50*,-13,7
Cc1cc(/C=C(\C#N)C(=O)NC2CC2)c(C)[nH]1,-10,15,-1,58*,5,16
CC(C)Cc1nnc(NC(=O)c2cccc(S(=O)(=O)N3CCN(C)CC3)c2)s1,-3,-7,2,4,11,3
CCOc1cc(C(=O)NCCCn2ccnc2)cc(OCC)c1OCC,-2,0,1,50*,3,-1
CC(CC(=O)Nc1ccc(N(C)C)cc1)=NNC(=O)c1cnccn1,nt,nt,nt,nt,nt,5
COc1ccc(-n2cc(-c3ccc(C)cc3)[n+]3c2SCC3)cc1,-1,-4,-5,0,20,35*
COc1cc(C=NNC(=O)COc2ccc(C)cc2)ccc1OC(=O)c1cccs1,nt,nt,nt,nt,nt,3
Cn1c(=O)c(/C=C/c2ccccc2)nc2ccccc21,-10,36,-3,53*,-43,-171
Cc1cc(C)c(NC(=O)c2ccccc2CCc2ccccc2)c(C)c1,0,0,0,7,25,3
COC(=O)NN=Cc1ccc(-c2ccccc2Cl)o1,nt,nt,nt,nt,nt,5
Cc1cc(O)c(-c2cc(O)c(C)cc2O)cc1O,86*,12,-2,52*,0,-191
COc1ccc(Cl)cc1N(CC(=O)NN=Cc1ccc(OCC(N)=O)cc1)S(C)(=O)=O,nt,nt,nt,nt,nt,4
COc1ccc(C(=O)NN=Cc2ccc(OC)c(COc3ccc(F)cc3F)c2)cc1,nt,nt,nt,nt,nt,0
Cc1c(-c2nc(-c3ccncc3)no2)cccc1[N+](=O)[O-],-3,-3,1,65*,-19,4
c1ccc(-c2nc(-c3cccnc3)n[nH]2)cc1,-9,nt,-2,65*,20,6
O=C(Nc1ccc(-c2nc3cc(Cl)ccc3c(=O)o2)cc1)c1ccco1,1,-1,4,0,-4,-172
O=[N+]([O-])c1cc(Cl)cc(C=NNC(=S)Nc2cc(S(=O)(=O)N3CCOCC3)ccc2Cl)c1O,nt,nt,nt,nt,nt,23*
Cn1cccc1C=NNC(=O)CSc1nc2ccccc2n1C,nt,nt,nt,nt,nt,9
C=CCNc1nc(-c2sc(NC(=O)CC)nc2C)cs1,-3,15,-1,70*,9,-2
O=[N+]([O-])CC(=Nc1ccc(F)cc1)N/N=C\c1oc(O)c2ccccc12,-1,nt,3,54*,13,nt
COc1cc(C=NNC(=O)CNC(=O)/C=C/c2ccco2)cc(OC)c1OC,nt,nt,nt,nt,nt,4
COc1cc2c(cc1NC(=O)COC(=O)[C@@H](NC(=O)c1ccccc1)C(C)C)oc1ccccc12,-7,-8,-3,49*,8,-5
Cc1cc(NCc2ccccn2)n2ncc(-c3ccc(Cl)cc3)c2n1,-4,8,1,76*,-47,nt
COC(=O)NN=Cc1c(C)nn(-c2cccc(Cl)c2)c1Cl,nt,nt,nt,nt,nt,1
CCOc1cccc(C=NNc2ccc(S(=O)(=O)Nc3ccccc3C(=O)O)cc2[N+](=O)[O-])c1O,-3,1,-2,1,nt,8
CC(C)(C)c1cc(C(=O)N/N=C/c2ccco2)n[nH]1,-9,-5,-2,15,11,nt
Cc1cc(/C=C2\NC(=O)NC2=O)c(C)n1-c1cccnc1,-5,0,-1,100*,-9,11
CC(=O)c1cc2c(cc1NC(=O)C1CC=CCC1C(=O)O)OCO2 (stereo not drawn),0,18,-1,3,1,-16

# Screens: PubChem, several laboratories
